Test results published in ChEMBL document CHEMBL1131588, “A novel class of orally active non-peptide bradykinin B2 receptor antagonists. 2. Overcoming the species difference between guinea pig and man” (J Med Chem, 1998).
pIC50: −log10 of the molar value.

Key:
B2 bradykinin receptor [1] = biological target: T1, B2 bradykinin receptor (Cavia porcellus, UniProt O70526); test: Concentration required to inhibit specific binding of [3H]BK at 0.06 nM to Bradykinin receptor B2 in guinea pig ileum membrane preparations by 50%.; format: cell membranes
T1 sequence (O70526 whole entry): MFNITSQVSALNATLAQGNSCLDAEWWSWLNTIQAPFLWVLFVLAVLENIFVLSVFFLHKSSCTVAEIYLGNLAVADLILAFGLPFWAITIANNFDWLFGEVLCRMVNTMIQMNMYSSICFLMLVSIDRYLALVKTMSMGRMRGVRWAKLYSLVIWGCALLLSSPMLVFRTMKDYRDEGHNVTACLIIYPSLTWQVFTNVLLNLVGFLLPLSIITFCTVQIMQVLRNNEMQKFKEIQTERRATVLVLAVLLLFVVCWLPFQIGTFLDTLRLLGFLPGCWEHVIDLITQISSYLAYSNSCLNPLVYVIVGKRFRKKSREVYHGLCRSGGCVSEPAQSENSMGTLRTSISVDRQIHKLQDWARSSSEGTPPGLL
Procedure, shortened: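 Guinea pig ileal membranes (100000g pellet, pH 6.8 TES buffer with phenanthroline, bacitracin, DTT, captopril, 0.1% BSA), 0.2 mg protein/mL, incubated with 0.06 nM [3H]BK and compounds 60 min at room temperature; final DMSO below 3%. Filtration on glass fiber filters, scintillation counting; nonspecific binding with 1 µM BK. Three experiments in duplicate.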

B2 bradykinin receptor [2] = biological target: T2, B2 bradykinin receptor (Homo sapiens, UniProt P30411); test: Concentration required to inhibit specific binding of [3H]BK at 1.2 nM to A-431 cells (human epidermoid carcinoma) which express Bradykinin receptor B2 by 50%.; format: cell-based
T2 sequence (P30411 whole entry): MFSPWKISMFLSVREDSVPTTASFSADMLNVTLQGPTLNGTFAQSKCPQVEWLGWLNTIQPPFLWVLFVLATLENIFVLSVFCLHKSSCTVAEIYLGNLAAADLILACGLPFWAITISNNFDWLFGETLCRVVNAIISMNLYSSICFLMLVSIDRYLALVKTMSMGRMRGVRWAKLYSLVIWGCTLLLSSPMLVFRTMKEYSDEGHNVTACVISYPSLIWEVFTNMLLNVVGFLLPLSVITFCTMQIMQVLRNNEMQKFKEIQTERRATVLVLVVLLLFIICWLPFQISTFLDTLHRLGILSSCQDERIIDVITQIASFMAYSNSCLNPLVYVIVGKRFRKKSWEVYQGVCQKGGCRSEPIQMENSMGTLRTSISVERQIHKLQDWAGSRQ

Cavia porcellus [3] = test: Compound tested in vivo for inhibition of Bradykinin induced Bronchoconstriction in anaesthetized guinea pig.(P<0.01); % Inhibition at 1 mg/Kg p,o.; format: functional
Procedure, shortened: (§1)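 Male Hartley guinea pigs (470-750 g), fasted overnight, anesthetized with pentobarbital 30 mg/kg ip, cannulated (trachea, jugular vein, esophagus), ventilated 10 mL/kg at 60 breaths/min; alcuronium 0.5 mg/kg iv, propranolol 10 mg/kg sc. BK 5 µg/kg iv; peak rise in insufflation pressure (modified Konzett-Rössler).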

Cavia porcellus [4] = test: Compound tested in vivo for inhibition of Bradykinin induced Bronchoconstriction in anaesthetized guinea pig.(P<0.01); % Inhibition at 1 mg/kg. p.o.; format: functional; settings: route oral; procedure, shortened: as §1
Cavia porcellus [5] = test: Compound tested in vivo for inhibition of Bradykinin induced Bronchoconstriction in anaesthetized guinea pig.(P<0.001); % Inhibition at 3.2 mg/Kg p,o.; format: functional; procedure, shortened: as §1
Cavia porcellus [6] = test: Compound tested in vivo for inhibition of Bradykinin induced Bronchoconstriction in anaesthetized guinea pig.(P<0.05); % Inhibition at 1 mg/Kg p,o.; format: functional; procedure, shortened: as §1
Cavia porcellus [7] = test: Compound tested in vivo for inhibition of Bradykinin induced Bronchoconstriction in anaesthetized guinea pig.(P<0.01); % Inhibition at 3.2 mg/kg p.o.; format: functional; settings: route oral; procedure, shortened: as §1
Cavia porcellus [8] = test: Compound tested in vivo for inhibition of Bradykinin induced Bronchoconstriction in anaesthetized guinea pig; % Inhibition at 3.2 mg/Kg p,o.; format: functional; procedure, shortened: as §1
Cavia porcellus [9] = test: Compound tested in vivo for inhibition of Bradykinin induced Bronchoconstriction in anaesthetized guinea pig.(P<0.001); % Inhibition at 1 mg/Kg p,o.; format: functional; procedure, shortened: as §1

Compound | pIC50 (B2 bradykinin receptor [1]) | pIC50 (B2 bradykinin receptor [2]) | Inhibition (Cavia porcellus [3]) [%] | further results
COCCNC(=O)c1cccc(NC(=O)NCC(=O)N(C)c2ccc(Cl)c(COc3cccn4c(Br)c(C)nc34)c2Cl)c1.Cl | 9.10 | 7.70 | 16.1 | –
Cc1nc2c(OCc3c(Cl)ccc(N(C)C(=O)CNC(=O)Nc4cccc(N)c4)c3Cl)cccn2c1Br | 7.82 | < 6.00 | – | –
COCC(=O)Nc1cccc(NC(=O)NCC(=O)N(C)c2ccc(Cl)c(COc3cccn4c(Br)c(C)nc34)c2Cl)c1 | 8.57 | 7.12 | – | –
CCNC(=O)NCC(=O)N(C)c1ccc(Cl)c(COc2cccn3c(Br)c(C)nc23)c1Cl | – | 5.52 | – | inhibition in vivo at 1 mg/kg (Cavia porcellus [4]): 57.2%; Inhibition (Cavia porcellus [5]): 78.1%
CCCCCC(=O)NCC(=O)N(C)c1ccc(Cl)c(COc2cccn3c(Br)c(C)nc23)c1Cl | 8.25 | 6.62 | – | –
Cc1nc2c(OCc3c(Cl)ccc(N(C)C(=O)CNC(=O)Nc4cccc(C(=O)O)c4)c3Cl)cccn2c1Br | 7.20 | 5.28 | – | –
Cc1nc2c(OCc3c(Cl)ccc(N(C)C(=O)CNC(=O)Nc4cccc([N+](=O)[O-])c4)c3Cl)cccn2c1Br | 8.38 | 6.74 | – | inhibition in vivo at 1 mg/kg (Cavia porcellus [4]): 13.6%
Cc1ccccc1NC(=O)NCC(=O)N(C)c1ccc(Cl)c(COc2cccn3c(Br)c(C)nc23)c1Cl | 7.08 | 6.82 | – | –
Cc1nc2c(OCc3c(Cl)ccc(N(C)C(=O)CNC(=O)CCc4ccccc4)c3Cl)cccn2c1Br | 8.85 | 6.46 | – | –
CNC(=O)c1ccc(/C=C/C(=O)NCC(=O)N(C)c2ccc(Cl)c(COc3cccn4c(Br)c(C)nc34)c2Cl)cn1.Cl.Cl | 9.44 | 8.04 | 89.4 | –
CC(=O)Nc1ccc(/C=C/C(=O)NCC(=O)N(C)c2ccc(Cl)c(COc3cccn4c(Br)c(C)nc34)c2Cl)cn1.Cl.Cl | 9.42 | 8.62 | – | Inhibition (Cavia porcellus [6]): 76.4%
Cc1nc2c(OCc3c(Cl)ccc(N(C)C(=O)CNC(=O)/C=C/c4ccc(N5CCCC5=O)cc4)c3Cl)cccn2c1Br.Cl | 9.23 | 8.39 | 82 | –
NC(N)=NCCC[C@@H](N)C(=O)N[C@@H](CCCN=C(N)N)C(=O)N1CCC[C@H]1C(=O)N1C[C@H](O)C[C@H]1C(=O)NCC(=O)N[C@@H](Cc1cccs1)C(=O)N[C@@H](CO)C(=O)N1Cc2ccccc2C[C@@H]1C(=O)N1[C@H](C(=O)N[C@@H](CCCN=C(N)N)C(=O)O)C[C@@H]2CCCC[C@@H]21 [ICATIBANT] | 10.05 | – | – | –
Cc1nc2c(OCc3c(Cl)ccc(N(C)C(=O)CNC(=O)CCCc4ccccc4)c3Cl)cccn2c1Br | 8.05 | 6.32 | – | –
Cc1nc2c(OCc3c(Cl)ccc(N(C)C(=O)CNC(=O)NC(=O)c4ccccc4)c3Cl)cccn2c1Br | 6.47 | 6.29 | – | –
Cc1cccc(NC(=O)NCC(=O)N(C)c2ccc(Cl)c(COc3cccn4c(Br)c(C)nc34)c2Cl)c1 | 8.57 | 6.85 | – | inhibition in vivo at 3.2 mg/kg (Cavia porcellus [7]): 27.4%
Cc1nc2c(OCc3c(Cl)ccc(N(C)C(=O)CNC(=O)/C=C/c4ccc(NS(C)(=O)=O)cc4)c3Cl)cccn2c1Br | 8.41 | 8.32 | – | –

Compound | pIC50 (B2 bradykinin receptor [1]) | pIC50 (B2 bradykinin receptor [2]) | Inhibition (Cavia porcellus [3]) [%] | further results
CCCC(=O)NCC(=O)N(C)c1ccc(Cl)c(COc2cccn3c(Br)c(C)nc23)c1Cl | – | 6.21 | – | inhibition in vivo at 1 mg/kg (Cavia porcellus [4]): 52.7%
Cc1nc2c(OCc3c(Cl)ccc(N(C)C(=O)CNC(=O)Nc4cccc(C#N)c4)c3Cl)cccn2c1Br.Cl | 8.85 | 6.72 | 4.7 | –
CC(=O)c1cccc(NC(=O)NCC(=O)N(C)c2ccc(Cl)c(COc3cccn4c(Br)c(C)nc34)c2Cl)c1.Cl | 9.10 | 7.21 | 24.9 | –
CC(=O)N(C)c1ccc(/C=C/C(=O)NCC(=O)N(C)c2ccc(Cl)c(COc3cccn4c(Br)c(C)nc34)c2Cl)cc1.Cl | 8.96 | 7.80 | 84.3 | –
Cc1nc2c(OCc3c(Cl)ccc(N(C)C(=O)CNC(=O)Nc4ccccc4)c3Cl)cccn2c1Br | 8.85 | 6.82 | – | –
Cc1nc2c(OCc3c(Cl)ccc(N(C)C(=O)CNC(=O)Nc4cccc(Cl)c4)c3Cl)cccn2c1Br.Cl | 8.42 | 5.72 | 14.5 | –
Cc1nc2c(OCc3c(Cl)ccc(N(C)C(=O)CNC(=O)/C=C/c4ccc(C(=O)N(C)C)nc4)c3Cl)cccn2c1Br.Cl.Cl | 9.36 | 8.43 | 92.4 | –
Cc1nc2c(OCc3c(Cl)ccc(N(C)C(=O)CNC(=O)COc4ccccc4)c3Cl)cccn2c1Br | 8.38 | 6.29 | – | –
Cc1nc2c(OCc3c(Cl)ccc(N(C)C(=O)CNC(=O)/C=C\c4ccccc4)c3Cl)cccn2c1Br | 9.11 | 6.92 | – | inhibition in vivo at 1 mg/kg (Cavia porcellus [4]): 0%
Cc1nc2c(OCc3c(Cl)ccc(N(C)C(=O)CNC(=O)NCc4ccccc4)c3Cl)cccn2c1Br.Cl | 7.96 | 6.24 | – | Inhibition (Cavia porcellus [8]): 24.1%
CCOC(=O)c1cccc(NC(=O)NCC(=O)N(C)c2ccc(Cl)c(COc3cccn4c(Br)c(C)nc34)c2Cl)c1 | 8.66 | 6.82 | – | –
CC(=O)NCC(=O)N(C)c1ccc(Cl)c(COc2cccn3c(Br)c(C)nc23)c1Cl.Cl | – | 5.39 | – | inhibition in vivo at 1 mg/kg (Cavia porcellus [4]): 62.3%; Inhibition (Cavia porcellus [5]): 94.2%
CNC(=O)c1ccc(/C=C/C(=O)NCC(=O)N(C)c2ccc(Cl)c(COc3cccn4c(Br)c(C)nc34)c2Cl)cc1.Cl | 9.30 | 8.82 | – | Inhibition (Cavia porcellus [9]): 53.2%
COc1cccc(NC(=O)NCC(=O)N(C)c2ccc(Cl)c(COc3cccn4c(Br)c(C)nc34)c2Cl)c1.Cl | 8.64 | 6.70 | 0 | –
CNC(=O)Nc1ccc(/C=C/C(=O)NCC(=O)N(C)c2ccc(Cl)c(COc3cccn4c(Br)c(C)nc34)c2Cl)cc1.Cl | 9.05 | 8.59 | 18.8 | –
Cc1nc2c(OCc3c(Cl)ccc(N(C)C(=O)CNC(=O)Cc4ccccc4)c3Cl)cccn2c1Br.Cl | 8.28 | 6.17 | – | Inhibition (Cavia porcellus [8]): 19.8%
Cc1nc2c(OCc3c(Cl)ccc(N(C)C(=O)CNC(=O)Nc4cccc(C(=O)N(C)C)c4)c3Cl)cccn2c1Br.Cl | 9.12 | 7.70 | 23.2 | –
